In assay [1] the test system is HeLa. Briefly: Antiproliferative activity against human HeLa cells after 48 hrs by MTT assay. It counts as functional, cell-based. The gist of the method: (§1)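 MTT read-out. Cells were seeded at 5 × 10^3 per well in DMEM or RPMI with 10% FBS and grown 24 h at 37 °C in CO2. Compound dilutions in medium, with vehicle control, were then added for 48 h. MTT (0.5 mg/mL in medium) was given for 4 h, formazan was dissolved in DMSO, and A570 was read. IC50 was taken from concentration–response curves as mean ± SD of three experiments run in triplicate.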
(In general: Tetrazolium dyes change colour on reduction, which living cells bring about.)

The test system of assay [2] is MDA-MB-231. Nature of the assay: Antiproliferative activity against human MDA-MB-231 cells after 48 hrs by MTT assay. Format: functional, cell-based. The following applies: MDA-MB-231, 48 h. An outline of the steps:
as §1

For assay [3], the system named is DU-145. Nature of the assay: Antiproliferative activity against human DU145 cells after 48 hrs by MTT assay. Format: functional, cell-based. The following applies: DU-145, 48 h. An outline of the steps: as §1
Assay [4] has as its system BT-549. Nature of the assay: Antiproliferative activity against human BT549 cells after 48 hrs by MTT assay. It counts as functional, cell-based. The following applies: BT-549, 48 h. An outline of the steps:
as §1

The test system of assay [5] is PC-3. Briefly: Antiproliferative activity against human PC3 cells after 48 hrs by MTT assay. Conditions: PC-3, 48 h. It counts as functional, cell-based. An outline of the steps:
as §1

For assay [6], the system named is 4T1. Briefly: Antiproliferative activity against mouse 4T1 cells after 48 hrs by MTT assay. Format: functional, cell-based. The following applies: 4T1, 48 h. An outline of the steps: as §1
Assay [7] relates to A549. Nature of the assay: Antiproliferative activity against human A549 cells after 48 hrs by MTT assay. Format: functional, cell-based. Conditions: A549, 48 h. An outline of the steps:
as §1

For assay [8], the system named is HGC-27. Briefly: Antiproliferative activity against human HGC27 cells after 48 hrs by MTT assay. The following applies: HGC-27, 48 h. It counts as functional, cell-based. The gist of the method:
as §1

The subject of assay [9] is BT-549. Briefly: Potency index, ratio of curcumin IC50 to compound IC50 for human BT549 cells. Format: functional.
For assay [10], the system named is PC-3. Briefly: Potency index, ratio of curcumin IC50 to compound IC50 for human PC3 cells. Format: functional.
For assay [11], the system named is MDA-MB-231. Nature of the assay: Potency index, ratio of curcumin IC50 to compound IC50 for human MDA-MB-231 cells. Format: functional.

pIC50: −log10 of the molar value. Where a name gives a salt, the structure may show the parent alone.

The source of these data is ChEMBL document CHEMBL3994605, “Synthesis and biological evaluation of curcumin inspired indole analogues as tubulin polymerization inhibitors” (Eur J Med Chem, 2017).

In general, pIC50 refers to the IC50 on a negative log10 scale, so that one unit is a factor of ten. High values mean a low IC50, low ones a high IC50.

With `COc1cc(/C=C/C(=O)CC(=O)/C=C/c2ccc(O)c(OC)c2)ccc1O` [CURCUMIN], the negative-log IC50 (pIC50) is 4.59 in assay [1]; 4.80 in [2]; 4.55 in assay [3]; 4.60 in assay [4]; 4.91 in [5].
Turning to `COc1ccc(/C=C/C(=O)/C=C/c2cn(Cc3cccc(F)c3)c3ccccc23)cc1`, the pIC50 in [1], in assay [2], in [6], in [7], in assay [8] and in assay [3] was below 4.30 in each case. For the same molecule, the figures for the pIC50 in [4] and in assay [5] were 4.39 and below 4.30, respectively.
`COc1ccc(/C=C/C(=O)/C=C/c2cn(Cc3ccccc3)c3ccccc23)cc1`: the pIC50 was below 4.30 in [1]; below 4.30 in assay [2]; 4.30 in assay [6]; below 4.30 in [7]; below 4.30 in [8]; below 4.30 in assay [3]. The negative logarithm of the IC50 (pIC50) was 4.40 in [4] and below 4.30 in assay [5].
On to `COc1ccc(/C=C/C(=O)/C=C/c2cn(Cc3ccc(OC(F)(F)F)cc3)c3ccccc23)cc1OC`, for which the pIC50 in assay [1] is 4.30; in assay [2], below 4.30; in assay [6], below 4.30; in [7], below 4.30; in assay [8], below 4.30; in [3] it was below 4.30. Also, the results for the negative logarithm of the IC50 (pIC50) in [4] and in assay [5] were 4.30 and below 4.30, respectively.
On to `O=C(/C=C/c1ccc(Cl)cc1)/C=C/c1cn(Cc2ccccc2)c2ccccc12`, for which the negative-log IC50 (pIC50) in assay [1], in assay [2], in [6], in assay [7], in [8] and in assay [3] was below 4.30 in each case. Moreover, the pIC50 in assay [4] and in assay [5] was below 4.30 in each case.
With `COc1cc(OC)c(/C=C/C(=O)/C=C/c2cn(Cc3ccc(F)cc3)c3ccccc23)c(OC)c1`, the pIC50 in assay [1] is below 4.30; in [2], below 4.30; in assay [6], below 4.30; in assay [7] it was below 4.30; in assay [8] it was 4.29; in assay [3] it was below 4.30. Besides, the negative logarithm of the IC50 (pIC50) in assay [4] and in assay [5] was below 4.30 each time.
Consider `O=C(/C=C/c1ccc(Cl)cc1)/C=C/c1c[nH]c2ccccc12`, for which the pIC50 in assay [1] is 4.60; in [2], 4.30; in assay [6], 4.40; in assay [7] it was below 4.30; in assay [8], 4.30; in assay [3], below 4.30. The values for the pIC50 in assay [4] and in [5] were 4.52 and below 4.30, respectively.
With `COc1cc(OC)c(/C=C/C(=O)/C=C/c2cn(Cc3ccc(Cl)cc3)c3ccccc23)c(OC)c1`, the pIC50 in assay [1] was 4.39; in [2], below 4.30; in assay [6], below 4.30; in [7], below 4.30; in assay [8], below 4.30; in [3], below 4.30. Also, the pIC50 in assay [4] and in assay [5] was below 4.30 in each case.
`COc1cc(OC)c(OC)cc1/C=C/C(=O)/C=C/c1cn(Cc2ccc(C(F)(F)F)cc2)c2ccccc12`: the pIC50 in assay [1] is 4.30; in [2], below 4.30; in assay [6], 4.59; in assay [7], below 4.30; in assay [8] it was 4.40; in assay [3] it was below 4.30. Also, the pIC50 in assay [4] was 4.60; in [5], below 4.30.
As for `COc1ccc(/C=C/C(=O)/C=C/c2c[nH]c3ccccc23)cc1`, the negative logarithm of the IC50 (pIC50) was 4.49 in assay [2]; 4.67 in assay [6]; 4.35 in [7]; 4.62 in [8]; 4.87 in [3]; 4.50 in assay [4]. The molecule further had a negative logarithm of the IC50 (pIC50) in [5] of 5.45.
As for `COc1cc(OC)c(OC)cc1/C=C/C(=O)/C=C/c1cn(Cc2ccc(F)cc2)c2ccccc12`, the negative logarithm of the IC50 (pIC50) in [1] was 4.51; in assay [2], below 4.30; in [6], 4.60; in assay [7], 4.30; in assay [8], 4.40; in assay [3], below 4.30. The pIC50 in assay [4] is 4.60; in assay [5] it was below 4.30.
For the molecule `COc1cc(OC)c(/C=C/C(=O)/C=C/c2c[nH]c3ccccc23)c(OC)c1`, the results for the “Ratio IC50” value in [9], in assay [10] and in [11] were 2.4, 3.9 and 0.3, respectively. For the same molecule, the pIC50 is 4.33 in assay [2], 4.86 in assay [6], 4.98 in [4] and 5.51 in assay [5].
Regarding `COc1cc(OC)c(/C=C/C(=O)/C=C/c2cn(Cc3ccccc3)c3ccccc23)c(OC)c1`, the pIC50 in assay [1] is 4.30; in [2], below 4.30; in [6], below 4.30; in assay [7], below 4.30; in assay [8], below 4.30; in [3], below 4.30. For the same molecule, the pIC50 in assay [4] and in assay [5] was below 4.30 each time.
As to `COc1ccc(/C=C/C(=O)/C=C/c2cn(Cc3ccc(Cl)cc3)c3ccccc23)cc1`, the pIC50 was 4.30 in assay [1]; below 4.30 in assay [2]; below 4.30 in assay [6]; below 4.30 in assay [7]; below 4.30 in assay [8]; below 4.30 in assay [3]. Further, the negative logarithm of the IC50 (pIC50) in assay [4] was 4.30; in assay [5] it was below 4.30.
As for `CC[C@]1(O)C[C@H]2CN(CCc3c([nH]c4ccccc34)[C@@](C(=O)OC)(c3cc4c(cc3OC)N(C=O)[C@H]3[C@@](O)(C(=O)OC)[C@H](OC(C)=O)[C@]5(CC)C=CCN6CC[C@]43[C@@H]65)C2)C1` [VINCRISTINE SULFATE], the pIC50 in assay [2] was 6.93; in [7], 6.77; in assay [3], 7.14; in [4] it was 7.26; in assay [5] it was 7.56.
For the molecule `COc1ccc(/C=C/C(=O)/C=C/c2cn(Cc3ccc(F)cc3)c3ccccc23)cc1`, the pIC50 in assay [1], in assay [2], in assay [6], in assay [7], in [8] and in assay [3] was below 4.30 each time. Besides, the pIC50 in [4] and in assay [5] was below 4.30 each time.
Turning to `COc1cc(OC)c(OC)cc1/C=C/C(=O)/C=C/c1cn(Cc2ccccc2)c2ccccc12`, the negative-log IC50 (pIC50) in assay [1] is 4.30; in [2] it was below 4.30; in assay [6] it was 4.39; in assay [7] it was below 4.30; in assay [8], below 4.30; in [3], below 4.30. In addition, the pIC50 in assay [4] was 4.39; in assay [5], below 4.30.
Take `COc1ccc(OC)c(/C=C/C(=O)/C=C/c2cn(Cc3ccc(F)cc3)c3ccccc23)c1`: the negative logarithm of the IC50 (pIC50) in assay [1] is 4.29; in [2] it was below 4.30; in assay [6], below 4.30; in assay [7], below 4.30; in assay [8], below 4.30; in assay [3] it was below 4.30. The negative logarithm of the IC50 (pIC50) in [4] was 4.30; in assay [5], below 4.30.
In the case of `COc1ccc(OC)c(/C=C/C(=O)/C=C/c2cn(Cc3ccccc3)c3ccccc23)c1`, the pIC50 in assay [1], in assay [2], in assay [6], in [7], in assay [8] and in assay [3] was below 4.30 in each case. Also, the pIC50 in assay [4] and in [5] was below 4.30 each time.
Consider `COc1cc(OC)c(/C=C/C(=O)/C=C/c2cn(Cc3ccc(C(F)(F)F)cc3)c3ccccc23)c(OC)c1`, for which the pIC50 in [1], in assay [2], in assay [6], in [7], in assay [8] and in assay [3] was below 4.30 in each case. Also, the negative logarithm of the IC50 (pIC50) in [4] and in assay [5] was below 4.30 throughout.
For the molecule `COc1ccc(/C=C/C(=O)/C=C/c2cn(Cc3ccc(F)cc3)c3ccccc23)cc1OC`, the negative logarithm of the IC50 (pIC50) was below 4.30 in [1]; below 4.30 in [2]; 4.40 in assay [6]; below 4.30 in assay [7]; 4.30 in assay [8]; below 4.30 in assay [3]. The values for the pIC50 in assay [4] and in [5] were 4.52 and below 4.30, respectively.
On to `COc1ccc(OC)c(/C=C/C(=O)/C=C/c2cn(Cc3ccc(C(F)(F)F)cc3)c3ccccc23)c1`, for which the pIC50 in assay [1], in [2], in [6], in [7], in assay [8] and in [3] was below 4.30 throughout. Besides, the negative logarithm of the IC50 (pIC50) in [4] and in assay [5] was below 4.30 throughout.
As to `COc1cc(OC)c(/C=C/C(=O)/C=C/c2cn(Cc3cccc(F)c3)c3ccccc23)c(OC)c1`, the negative-log IC50 (pIC50) in [1] was 4.40; in assay [2], below 4.30; in assay [6] it was below 4.30; in assay [7] it was below 4.30; in assay [8], below 4.30; in [3] it was below 4.30. Besides, the pIC50 in assay [4] and in assay [5] was below 4.30 throughout.
As to `COc1ccc(/C=C/C(=O)/C=C/c2cn(Cc3ccc(C(F)(F)F)cc3)c3ccccc23)cc1`, the pIC50 in assay [1], in assay [2], in assay [6], in assay [7], in assay [8] and in assay [3] was below 4.30 throughout. For the same molecule, the pIC50 in assay [4] and in [5] was below 4.30 each time.
